{
  "source": "ChEMBL document CHEMBL3853281",
  "about": "“Pregnane-10,2-carbolactones from a Hawaiian Marine Sponge in the Genus Myrmekioderma” (J Nat Prod, 2016)",
  "key": {"Beta-secretase 1": {"target": "Beta-secretase 1 (Homo sapiens, UniProt P56817)", "sequence (P56817 whole entry)": "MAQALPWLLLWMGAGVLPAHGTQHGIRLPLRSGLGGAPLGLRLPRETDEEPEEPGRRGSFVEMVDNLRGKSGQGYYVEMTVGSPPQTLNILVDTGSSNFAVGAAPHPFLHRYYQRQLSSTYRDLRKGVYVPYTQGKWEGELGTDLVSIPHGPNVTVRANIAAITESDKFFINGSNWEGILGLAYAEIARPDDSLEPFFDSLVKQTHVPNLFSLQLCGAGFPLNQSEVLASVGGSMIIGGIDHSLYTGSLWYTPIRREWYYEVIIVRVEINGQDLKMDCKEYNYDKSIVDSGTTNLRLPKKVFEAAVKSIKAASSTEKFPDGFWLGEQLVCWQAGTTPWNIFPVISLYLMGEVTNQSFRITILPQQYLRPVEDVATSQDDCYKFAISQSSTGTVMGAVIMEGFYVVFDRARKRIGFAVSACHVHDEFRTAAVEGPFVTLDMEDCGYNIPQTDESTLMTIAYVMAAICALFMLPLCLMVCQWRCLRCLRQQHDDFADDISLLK", "test": "Inhibition of BACE1 (unknown origin) assessed as cleavage of amyloid precursor protein by beta-galactosidase enzyme complementation assay"}, "[1]": {"target": "T1, PXR (NR1I2); CYP3A4 gene expression (Homo sapiens, UniProt O75469)", "T1 sequence (O75469 whole entry)": "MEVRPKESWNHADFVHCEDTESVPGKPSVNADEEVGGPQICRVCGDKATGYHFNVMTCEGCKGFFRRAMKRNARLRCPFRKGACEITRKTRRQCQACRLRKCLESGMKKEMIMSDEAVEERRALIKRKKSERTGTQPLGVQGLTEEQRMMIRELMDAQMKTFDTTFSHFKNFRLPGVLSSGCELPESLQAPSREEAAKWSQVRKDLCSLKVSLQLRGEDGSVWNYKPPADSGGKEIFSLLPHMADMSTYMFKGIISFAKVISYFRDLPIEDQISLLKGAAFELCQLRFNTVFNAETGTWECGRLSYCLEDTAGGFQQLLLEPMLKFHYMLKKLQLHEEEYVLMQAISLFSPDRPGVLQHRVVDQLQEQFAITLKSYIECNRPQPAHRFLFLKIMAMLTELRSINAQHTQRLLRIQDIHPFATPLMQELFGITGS", "test": "Activation of human PXR expressed in human DPX2 cells assessed as induction of CYP3A4 gene expression at 10 uM measured after 24 hrs by luciferase reporter gene assay relative to control", "format": "cell-based", "details": "DPX2 cells expressing human PXR, read-out: FC", "in_short": "(§1)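 DPX2 cells stably carrying human PXR (NR1I2) and a luciferase reporter under two human CYP3A4 promoters. Cells were seeded, treated 24 h later with six compound concentrations in duplicate wells, then incubated 24 h more. Viable cells were counted by a fluorescent cytotoxicity read in the same wells, then luciferase (ONE-Glo) was read. Fold activation is relative to DMSO vehicle-treated cells.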"}, "[2]": {"target": "T2, Nuclear receptor subfamily 1 group I member 2 (Homo sapiens, UniProt O75469)", "T2 sequence (O75469 whole entry)": "T1 sequence (O75469 whole entry)", "test": "Activation of human PXR expressed in human DPX2 cells assessed as induction of CYP3A4 gene expression at 0.1 uM measured after 24 hrs by luciferase reporter gene assay relative to rifampicin", "format": "cell-based", "details": "dpx2, 24 h", "in_short": "(§2)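 PXR reporter run in stable DPX2 cells expressing human PXR with a luciferase reporter linked to two human CYP3A4 promoters. Compound (six concentrations, duplicate wells) was added 24 h after seeding, with a further 24 h incubation. Viability was read first, then luciferase in the same wells. Rifampicin was the reference at seven concentrations; activation is given as % of rifampicin response, with rifampicin at 10 μM.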"}, "[3]": {"target": "T2, Nuclear receptor subfamily 1 group I member 2", "test": "Activation of human PXR expressed in human DPX2 cells assessed as induction of CYP3A4 gene expression at 4 uM measured after 24 hrs by luciferase reporter gene assay relative to rifampicin", "format": "cell-based", "details": "dpx2, 24 h", "in_short": "as §2"}, "[4]": {"target": "T1, PXR (NR1I2); CYP3A4 gene expression", "test": "Activation of human PXR expressed in human DPX2 cells assessed as induction of CYP3A4 gene expression at 0.1 uM measured after 24 hrs by luciferase reporter gene assay relative to control", "format": "cell-based", "details": "DPX2 cells expressing human PXR, read-out: FC", "in_short": "as §1"}, "[5]": {"target": "T1, PXR (NR1I2); CYP3A4 gene expression", "test": "Activation of human PXR expressed in human DPX2 cells assessed as induction of CYP3A4 gene expression at 0.4 uM measured after 24 hrs by luciferase reporter gene assay relative to control", "format": "cell-based", "details": "DPX2 cells expressing human PXR, read-out: FC", "in_short": "as §1"}, "[6]": {"target": "T2, Nuclear receptor subfamily 1 group I member 2", "test": "Activation of human PXR expressed in human DPX2 cells assessed as induction of CYP3A4 gene expression at 1 uM measured after 24 hrs by luciferase reporter gene assay relative to rifampicin", "format": "cell-based", "details": "dpx2, 24 h", "in_short": "as §2"}, "[7]": {"target": "T2, Nuclear receptor subfamily 1 group I member 2", "test": "Activation of human PXR expressed in human DPX2 cells assessed as induction of CYP3A4 gene expression at 10 uM measured after 24 hrs by luciferase reporter gene assay relative to rifampicin", "format": "cell-based", "details": "dpx2, 24 h", "in_short": "as §2"}, "[8]": {"target": "T2, Nuclear receptor subfamily 1 group I member 2", "test": "Activation of human PXR expressed in human DPX2 cells assessed as induction of CYP3A4 gene expression at 0.4 uM measured after 24 hrs by luciferase reporter gene assay relative to rifampicin", "format": "cell-based", "details": "dpx2, 24 h", "in_short": "as §2"}, "[9]": {"target": "T1, PXR (NR1I2); CYP3A4 gene expression", "test": "Activation of human PXR expressed in human DPX2 cells assessed as induction of CYP3A4 gene expression at 40 uM measured after 24 hrs by luciferase reporter gene assay relative to control", "format": "cell-based", "details": "DPX2 cells expressing human PXR, read-out: FC", "in_short": "as §1"}, "[10]": {"target": "T2, Nuclear receptor subfamily 1 group I member 2", "test": "Activation of human PXR expressed in human DPX2 cells assessed as induction of CYP3A4 gene expression at 40 uM measured after 24 hrs by luciferase reporter gene assay relative to rifampicin", "format": "cell-based", "details": "dpx2, 24 h", "in_short": "as §2"}, "[11]": {"target": "T1, PXR (NR1I2); CYP3A4 gene expression", "test": "Activation of human PXR expressed in human DPX2 cells assessed as induction of CYP3A4 gene expression at 4 uM measured after 24 hrs by luciferase reporter gene assay relative to control", "format": "cell-based", "details": "DPX2 cells expressing human PXR, read-out: FC", "in_short": "as §1"}, "[12]": {"target": "T1, PXR (NR1I2); CYP3A4 gene expression", "test": "Activation of human PXR expressed in human DPX2 cells assessed as induction of CYP3A4 gene expression at 1 uM measured after 24 hrs by luciferase reporter gene assay relative to control", "format": "cell-based", "details": "DPX2 cells expressing human PXR, read-out: FC", "in_short": "as §1"}},
  "data": [
    {"smiles": "CC[C@]1(C)CCC2=C1CC[C@H]1[C@H]2C[C@@H](Cl)C2=C[C@@H](O)[C@@H]3C[C@@]21C(=O)O3", "values": [
      {"measurement": "IC50", "setting": "Beta-secretase 1", "result": 82, "unit": "µM"}
    ]},
    {"smiles": "C/C=C1\\CC[C@H]2[C@@H]3CC=C4[C@@H](O)[C@@H](O)[C@@H]5C[C@]4(C(=O)O5)[C@H]3CC[C@]12C", "values": [
      {"measurement": "fold induction at 24 h, 10 µM", "setting": "[1]", "result": 1.6},
      {"measurement": "Activity", "setting": "[2]", "result": 3, "unit": "%"},
      {"measurement": "Activity", "setting": "[3]", "result": 2, "unit": "%"},
      {"measurement": "fold induction at 24 h, 0.1 µM", "setting": "[4]", "result": 1.3},
      {"measurement": "fold induction at 24 h, 0.4 µM", "setting": "[5]", "result": 1.4},
      {"measurement": "Activity", "setting": "[6]", "result": 2, "unit": "%"},
      {"measurement": "Activity", "setting": "[7]", "result": 6, "unit": "%"},
      {"measurement": "Activity", "setting": "[8]", "result": 4, "unit": "%"},
      {"measurement": "fold induction at 24 h, 40 µM", "setting": "[9]", "result": 3.7},
      {"measurement": "Activity", "setting": "[10]", "result": 28, "unit": "%"},
      {"measurement": "fold induction at 24 h, 4 µM", "setting": "[11]", "result": 1.2},
      {"measurement": "fold induction at 24 h, 1 µM", "setting": "[12]", "result": 1.2}
    ]}
  ]
}
